The list is not random: actives were taken first. Their share in the collection is about 4.8%.
NR3A LBD binder = NR3A (human) ligand-binding domain modulation. NR3A LBD differential scanning fluorimetry, Tm shift; 0% = protein alone, 100% = glycine-bound protein. Tm shift relative to glycine control, % at 25 µM. 2.5% of 340,000 active. AID 1259313;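 active means melting temperature shift of at least 10% of the positive control shift, at one fixed dose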
PAFAH1B2 inh = blocks human PAF acetylhydrolase 1b catalytic subunit 2 | P68402 | recombinant PAFAH1B2, FP-rhodamine activity probe, fluorescence polarization | inhibition, % at 3.39 µM | 1.2% of 340,000 active | AID 492953;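 active means inhibition above the mean of all tested compounds plus 3 SD, cut at about 24% in these data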;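 further: 0% = enzyme with DMSO and 100% = wells lacking PAFAH1B2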
Target sequence (P68402 whole entry, looked up): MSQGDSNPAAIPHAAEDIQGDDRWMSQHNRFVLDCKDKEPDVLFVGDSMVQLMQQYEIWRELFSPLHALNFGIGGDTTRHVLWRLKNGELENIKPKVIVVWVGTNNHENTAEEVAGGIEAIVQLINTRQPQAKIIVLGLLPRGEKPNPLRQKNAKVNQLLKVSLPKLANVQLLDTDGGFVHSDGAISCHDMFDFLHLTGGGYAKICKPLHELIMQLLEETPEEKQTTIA
PAFAH1B3 inh = inhibitors of human PAFAH1B3 | inhibition, % at 3.39 µM | recombinant PAFAH1B3, FP-rhodamine probe, fluorescence polarization | Q15102 | AID 492972 | 0.28% of 340,000 active;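 active means inhibition above the screen-wide average of all tested compounds plus 3 SD, cut at about 25% in these data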;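 further: 0% = enzyme with DMSO only and 100% = wells lacking PAFAH1B3 protein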
Target sequence (Q15102 whole entry, looked up): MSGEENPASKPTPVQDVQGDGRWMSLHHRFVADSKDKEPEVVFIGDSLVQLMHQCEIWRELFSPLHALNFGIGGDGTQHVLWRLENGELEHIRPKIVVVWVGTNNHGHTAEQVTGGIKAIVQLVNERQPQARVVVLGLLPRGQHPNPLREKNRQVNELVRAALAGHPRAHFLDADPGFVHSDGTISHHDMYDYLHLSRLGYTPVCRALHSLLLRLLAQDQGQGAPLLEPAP
pPAFAH FP inh = pPAFAH (human) enzyme inhibition; 1.5% of 330,000 active; recombinant pPAFAH, FP-rhodamine probe fluorescence polarization; inhibition, % at 3.39 µM; AID 463082;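 active means inhibition above the mean inhibition across the screen plus 3 SD, cut at about 25% in these data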;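 further: inhibitors block binding of the rhodamine activity-based probe so polarization drops; 0% = enzyme with DMSO and 100% = wells lacking pPAFAH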
PAFAH2 inh = inhibitors of human PAFAH2; recombinant PAFAH2, FP-rhodamine activity probe, fluorescence polarization; AID 492956; 0.99% of 340,000 active; Q99487; inhibition, % at 3.39 µM;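 active means inhibition above the mean over all tested compounds plus 3 SD, cut at about 30% in these data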;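 further: inhibitors block probe labeling of enzyme so polarization drops; 0% = enzyme with DMSO and 100% = wells lacking PAFAH2 protein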
UCH37 inh = human UCH37 deubiquitinating enzyme inhibition; 0.33% of 330,000 active; purified proteasome/UCH37, Ub-AMC cleavage fluorescence; inhibition, % (concentration not given with the values);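 active means mean inhibition over replicate wells above about 20%, limit read from the data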;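 further: 0% = compound-free wells with enzyme and 100% = wells lacking proteasome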
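Signal – fluorescence, ex 355 nm, em 460 nm · System – Proteasome-bound UCH37 · Input – 0.15 nM proteasome as dispensed · Timing – 30 min preincubation with enzyme, 25 min cleavage at room temperature · Read-out basis – percent inhibition of cleavage signal versus uninhibited and no-proteasome wells · Medium – Tris-HCl pH 7.4 with ATP-MgCl2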
Numbers without * were called inactive; i = inactive; . = no result given; ! = not confirmed by another sample.

SMILES	NR3A LBD binder	PAFAH1B2 inh	PAFAH1B3 inh	pPAFAH FP inh	PAFAH2 inh	UCH37 inh
O=C(c1cc(COc2ccc(F)cc2Cl)on1)N1CCN(C2CCCCC2)C(=O)C1	4.8	-0.8	0.3	4.5	0.0	1.5
CCC1CCCCN1C(=O)CSc1nc2c(cnn2-c2ccc(C)cc2)c(=O)[nH]1 (centres undefined)	16.1*	4.6	0.0	5.4	0.4	3.7
O=C(NN=Cc1cccnc1)c1ccc(S(=O)(=O)N2CCCCCC2)cc1	.	.	.	.	.	-10.9
C=CCn1c(SC2CCOC2=O)nc2sc(C)c(C)c2c1=O (centres undefined)	-1.2	1.8	5.8	8.2	2.6	0.4
Cc1ccc(C(=O)c2sc(Nc3ccccc3)c(C#N)c2N)cc1	-1.3	6.3	-2.8	24.5	6.8	-18.8
O=C(OCCN1C(=O)c2cccc3c(N4CCOCC4)ccc(c23)C1=O)c1ccc(Cl)cc1Cl	11.2*	3.9	0.6	-2.1	-3.2	-15.3
O=C(/C=C/c1cccnc1)c1ccccc1O	15.0*	1.0	4.9	7.1	-3.3	2.0
O=C(Cn1nc(Cc2ccncc2)c2ccccc2c1=O)N1CCc2ccccc2C1	-2.7	3.4	7.5	2.4	4.4	20.1*
Clc1cccc(-c2ccc(-c3nc4ccccn4c3NCc3ccccc3)cc2)c1	20.5*	3.2	6.1	22.2	9.4	i
CC(Oc1ccc(Br)cc1)C(=O)NCC(c1cccs1)N1CCOCC1 (centres undefined)	1.1	26.5*	10.5	1.7	3.0	5.9
Cc1cc(N)n2ncc(-c3ccccc3)c2n1	-22.8	3.5	7.5	0.5	7.2	-16.8
Cc1[nH]n(-c2ccccc2)c(=O)c1C(c1ccccc1[N+](=O)[O-])C(C#N)C#N (centres undefined)	-1.2	2.5	6.4	12.2	12.6	4.5
Cc1nnc(NN=Cc2cccc(C(F)(F)F)c2)n1N	.	.	.	.	.	6.7
CC(=O)c1ccc(NC(=O)CSc2ccsc2[N+](=O)[O-])cc1	11.8*	0.1	13.7	.	5.6	1.4
CCN(CC)c1ccc(/C=C2\C(=O)c3ccc(C(=O)O)cc3C2=O)cc1	5.4	1.3	-19.9	27.9*	20.3	19.4
CC(=NNc1cc(N2CCOCC2)ncn1)c1ccc(O)cc1	.	.	.	.	.	3.7
O=C(O)CCC(=NNc1ccccc1[N+](=O)[O-])c1cccs1	.	.	.	.	.	12.0
NC(=O)CSc1nc2ccccc2c(=O)n1-c1ccccc1	0.7	-4.6	9.5	3.1	1.0	1.3
O=C(O)c1cccc(N/N=C/c2sc(N3CCOCC3)nc2-c2ccccc2)c1	14.3*	-3.2	1.7	19.0	11.4	.
O=C(Nc1ccc(NC(=O)c2ccco2)c(Cl)c1)c1ccc2c(c1)OCCO2	31.2*	-32.1	-41.2	-10.3	-34.5	-15.0
C/C(C=NNC(=O)c1n[nH]c2c1CCC2)=C\c1ccccc1	.	.	.	.	.	3.7
COc1ccc([N+](=O)[O-])cc1NC1C2CC3CC(C2)CC1C3 (centres undefined)	0.3	0.7	8.0	1.7	-9.8	5.3
COc1cc(C(=O)OCC(=O)NC2CCCC2)cc(OC)c1OC	-1.0	7.0	6.8	0.1	17.7	3.9
Cc1cc(C)cc(OC(C)c2ccnc3nc(N=CN(C)C)nn23)c1 (centres undefined)	.	.	.	.	.	-71.2
COc1cc(NC(=O)c2oc3ccccc3c2C)ccc1NC(=O)c1ccco1	24.1*	5.3	9.6	5.4	-0.7	-236.7
SMILES	NR3A LBD binder	PAFAH1B2 inh	PAFAH1B3 inh	pPAFAH FP inh	PAFAH2 inh	UCH37 inh
Cc1ccc(NC2=C/C(=N/S(=O)(=O)c3cccs3)c3ccccc3C2=O)cc1C	-3.0	-2.9	9.7	-1.8	1.1	.
Cc1nc(SCc2cccc(F)c2)[nH]c(=O)c1C#N	12.7*	2.0	7.4	5.5	0.5	0.7
CCC(Sc1nc(N)cc(=O)[nH]1)C(=O)NC(C(=O)OC)c1ccccc1 (centres undefined)	1.5	.	.	1.2	.	32.3*
O=C1c2ccccc2C(=O)c2c(Nc3ccc(CCO)cc3)ccc(O)c21	-9.7	-1.3	12.5	31.5*	11.1	.
Cc1ccc(S(=O)(=O)NC(C)CCc2ccccc2)cc1C(N)=O (centres undefined)	-3.8	12.2	2.8	-8.8	-5.1	1.4
CC(=NNC(=O)CSc1nc2ccccc2s1)c1ccncc1	.	.	.	.	.	5.9
CN1CCN(N=Cc2c3ccccc3c(Cl)c3ccccc23)CC1	.	.	.	.	.	1.9
COc1cc(/C=C(\C#N)C(=O)NCC2CCCO2)ccc1OC(C)C (centres undefined)	11.2*	-1.0	6.2	-2.3	4.9	4.8
Cc1ccc2oc(-c3ccc(NC(=O)c4ccncc4)cc3O)nc2c1	33.0*	-4.1	-9.0	-1.3	-10.7	.
COc1cc(C=O)ccc1OCCOCCOc1ccc(Cl)cc1	1.3	2.2	2.2	1.7	2.4	2.4
CCNc1nc(NCC)n2c(SC(C(=O)Nc3cc(Cl)cc(Cl)c3)c3ccccc3)nnc2n1 (centres undefined)	11.1*	2.4	-0.9	-2.7	-2.0	6.1
FC(F)Oc1ccc(NC(=S)NC23CC4CC(CC(C4)C2)C3)cc1	11.6*	13.3	7.3	-1.0	10.5	4.0
COc1cccc(NC(=O)CN(C)C(=O)c2ccc(NC(=O)CC3SC(N4CCCC4)=NC3=O)cc2)c1 (centres undefined)	10.6*	4.2	6.0	.	-4.8	2.2
COc1c(OC(C)=O)ccc(C=NNC(=O)c2ccc(Br)cc2)c1[N+](=O)[O-]	.	.	.	.	.	6.2
O=[N+]([O-])c1ccc(C2=NN(c3ccccc3)C(c3ccco3)C2)cc1 (centres undefined)	339.5*	-18.4	-17.9	.	-17.4	6.8
Cc1cc(C)c(OCC(=O)NN=Cc2ccco2)c(C)c1	.	.	.	.	.	-0.8
COc1ccc2[nH]c(=O)c(CN(Cc3cccs3)C(=S)Nc3cccc(C)c3)cc2c1	10.3*	-8.2	-20.9	2.3	-43.1	-4.2
Cc1c(Cc2ccccc2)c(=O)oc2c(C)c(OCC(=O)N[C@@H](Cc3ccccc3)C(=O)O)ccc12	-4.3	8.6	1.4	32.8*	15.3	-74.6
CCCc1cc(=O)[nH]c(SCC(=O)Nc2cc(S(=O)(=O)N3CCCCC3)ccc2C)n1	-0.3	24.2*	14.8	3.6	-2.3	3.2
Cc1ccc(Nc2nnc(SC/C(O)=C(\C#N)c3nc4ccccc4[nH]3)s2)c(C)c1	12.9*	20.9	8.4	29.2*	-0.8	-16.7
CCOc1ccc(NC(=O)Cn2c(=O)oc3ccccc32)cc1	-0.2	-3.3	0.4	-0.1	4.8	30.5*
CCOC(=O)c1cc2sccc2n1CC(=O)N1c2ccccc2CC1C (centres undefined)	12.0*	-3.1	-4.5	-6.0	-2.4	2.9
COc1ccc(CC(=O)NN=C(C)CC(=O)Nc2ccc3c(c2)OCCO3)cc1OC	.	.	.	.	.	1.7
CC(=O)c1cccc(NC(=S)NNC(=O)c2ccc(C)c([N+](=O)[O-])c2)c1	2.6	16.9	10.6	16.6	10.9	5.5
CCOC(=O)NC(=O)C(C#N)=NNc1cccc(OC)c1	.	.	.	.	.	1.3
CN(C)C=c1sc2c(C#N)cc(C(=O)c3ccc(Br)cc3)n2c1=O	.	.	.	.	.	1.6
CC1=C(C(=O)OCc2ccccc2)C(c2ccccc2Cl)NC(=O)N1CCCCCC(=O)O (centres undefined)	0.1	4.4	8.4	7.7	-0.8	7.2
CCOc1nc(-c2ccccc2)ccc1-c1noc(COC)n1	2.8	-0.6	4.8	21.7	16.0	-7.1
CC(=NNC(=O)Cn1nc2ccccc2n1)c1ccc(F)cc1	.	.	.	.	.	-2.1
